# Screening results deposited in PubChem BioAssay by several laboratories.
# Hits are enriched below; roughly 2.3% of the tested compounds scored in any of these assays.
# CTSL1 counter = blocks F. hepatica cathepsin L1 in PFM18AAP counter-screen. AID 1906. recombinant F. hepatica cathepsin L1, Z-Leu-Arg-MCA fluorescence. hit rate 0.49% among 300,000. inhibition, % at 5.96 µM;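 active means inhibition above the mean of all tested compounds plus 3 SD, set per screening campaign, cut at about 17% in these data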;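 further: 0% = plate median of test compound wells and 100% = 1 µM Z-Phe-Ala-diazomethylketone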
# PREPL inh = inhibits the human prolyl oligopeptidase-like enzyme | recombinant PREPL, fluorescence polarization activity-based probe | hit rate 0.68% among 320,000 | Q4J6C6 | inhibition, % at 5.96 µM; in the data active means inhibition above about 43%;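 further: 0% = enzyme with DMSO and 100% = wells lacking enzyme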
# PP1 inh = counter-screen for PP5 inhibitors: inhibitors of human PP1-alpha | P62136 | purified PP1alpha, OMFP fluorescence | inhibition, % at 6.7 µM | hit rate 0.9% among 320,000 | AID 2235;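 active means inhibition above the mean inhibition of all tested compounds plus 3 SD, computed separately for each screening campaign, cut at about 15% in these data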
# PP5 inh = blocks human protein phosphatase 5 activity | purified PP5c, OMFP substrate fluorescence | inhibition, % at 6.7 µM | hit rate 0.18% among 320,000 | AID 1987;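 active means inhibition above the campaign's mean inhibition across all tested compounds plus 3 SD, cut at about 9.5% in these data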;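 further: 0% = DMSO only and 100% = 100 µM cantharidin control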
# UBC13 polyUb = blocks human UBC13 polyubiquitin chain formation; P61088; TR-FRET; inhibition, % at 20 µM; hit rate 0.47% among 330,000; AID 485273; in the data active means inhibition above about 45%, passing the limit was not always enough
# Target sequence (P61088 whole entry, looked up): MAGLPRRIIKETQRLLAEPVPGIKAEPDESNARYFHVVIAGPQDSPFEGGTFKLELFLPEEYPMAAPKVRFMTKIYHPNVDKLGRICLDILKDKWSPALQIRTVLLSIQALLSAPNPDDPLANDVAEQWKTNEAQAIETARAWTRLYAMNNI
# UCH37 inh = inhibitors of human deubiquitinating enzyme UCH37. Q9Y5K5. purified proteasome/UCH37, Ub-AMC cleavage fluorescence. inhibition, % (no concentration beside the values). hit rate 0.33% among 330,000. AID 588478;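 active means mean inhibition over replicate wells above about 20%, limit read from the data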;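 further: 0% = compound-free wells with enzyme and 100% = wells lacking proteasome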
# Target sequence (Q9Y5K5 whole entry, looked up): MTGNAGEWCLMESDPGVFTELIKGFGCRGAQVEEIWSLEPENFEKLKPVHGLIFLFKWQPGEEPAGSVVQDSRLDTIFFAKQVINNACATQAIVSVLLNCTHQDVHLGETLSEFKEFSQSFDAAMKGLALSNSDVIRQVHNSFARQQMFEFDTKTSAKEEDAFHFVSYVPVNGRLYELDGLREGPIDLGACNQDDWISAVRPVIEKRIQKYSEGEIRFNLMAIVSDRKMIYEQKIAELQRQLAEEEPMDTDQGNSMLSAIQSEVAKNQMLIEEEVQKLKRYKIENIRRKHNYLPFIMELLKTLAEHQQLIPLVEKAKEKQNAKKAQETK
#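 system = Proteasome-associated human UCH37 deubiquitinase | amount = 0.15 nM proteasome as dispensed | medium = pH 7.4 Tris-HCl (50 mM) with ovalbumin, ATP-MgCl2, DTT | incubation = 30 min preincubation with enzyme, 25 min cleavage at room temperature | detection = AMC fluorescence 355/460 nm | read-out basis = percent inhibition | controls = no-proteasome and no-compound wells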
# Starred values were filed as active, the others as inactive; i = inactive; . = no result given; ! = not active in a repeat.
SMILES,CTSL1 counter,PREPL inh,PP1 inh,PP5 inh,UBC13 polyUb,UCH37 inh
COc1cc(N)c(C(=O)c2nccc3cc(OC)c(OC)cc23)cc1OC,-6,-2,-1,1,-5,5
O=C(Nc1cc(-c2ccccc2)[nH]n1)c1ccc(Cl)cc1,-6,-7,17*,1,8,4
COc1ccc(CN(C(C)=O)c2ccccc2C(=O)O)cc1,0,-2,-3,2,9,4
O=C(NCc1ccccc1)c1ccc(C=NO)nc1,.,.,.,.,.,1
O=C1Nc2ccccc2C1=NN=CC1=C(N2CCOCC2)/C(=C\c2ccccc2)CC1,.,.,.,.,.,7
CCN1CCN(C2=C(NS(=O)(=O)c3ccc(Br)cc3)C(=O)c3ccccc3C2=O)CC1,20*,26,0,1,-101,13
CCOC(=O)c1sc(S(C)(=O)=O)c2c1CCc1conc1-2,42*,-5,-2,1,-3,-6
CCn1c2ccccc2c2cc(NC(=O)c3coc(=O)c(Br)c3)ccc21,1,21,4,-1,-56,.
Nc1c(C(=O)NN=Cc2ccccc2)cnn1-c1ccccc1,.,.,.,.,.,3
CS(=O)(=O)c1cccc(C(=O)Nc2cccc(S(=O)(=O)N3CCCC3)c2)c1,.,.,.,.,0,-1
Cc1nn(-c2ccccc2)c(C)c1C=NNC(=O)c1cc(O)cc(O)c1,.,.,.,.,.,6
O=C1C(=O)N(C/C=C/c2ccccc2)c2ccccc21,2,-5,17*,0,5,.
Cc1c(NC(=O)C(C)OC(=O)c2sc3ccccc3c2Cl)c(=O)n(-c2ccccc2)n1C (stereo not given),-4,2,-8,-2,6,4
Cc1cc(C)c2nc(NNC(=O)c3ccc(S(=O)(=O)N4CCCCC4)cc3)sc2c1,0,1,16*,0,-59,0
O=C1CSC(=S)N1N=Cc1c(F)cccc1F,.,.,.,.,.,6
O=C(O)c1ccc(Nc2ccc([N+](=O)[O-])c3nonc23)cc1,.,.,.,.,-402,24*
Cc1c(C#N)c(O)n(CCO)c(=O)c1N=Nc1ccc(S(N)(=O)=O)cc1,14,15,6,-1,-91,21*
CC(=NNC(=O)CSCc1ccccc1Cl)c1cccc(NC(=O)c2ccccc2)c1,.,.,.,.,.,-1
CCCCCCC=NNc1nnc(Cc2ccccc2)c(=O)[nH]1,.,.,.,.,.,4
N#Cc1nc(N2CCOCC2)nc(N2CCOCC2)n1,48*,-8,-1,0,-2,5
CC(C)COC(=O)c1ccc2c(c1O)C(=O)c1ccccc1C2=O,24*,16,-2,2,-45,3
COC(=O)c1cccc(C23CC4(C2)[C@H](CN(Cc2cccnc2)[C@@H]4c2ccccc2)C3c2ccccc2)c1 (stereo not given in full),2,9,16*,3,-12,4
COc1cccc(C2/C(=C(/O)c3ccc(C)cc3)C(=O)C(=O)N2Cc2ccco2)c1 (stereo not given),4,4,16*,-1,-13,10
CC(=NNC(=O)c1cccnc1)C1=C(O)CC(C)(C)CC1=O,.,.,.,.,.,3
O=c1c2ccccc2nc(N/N=C/c2c(O)ccc3ccccc23)n1O,1,35,18*,4,-18,.
SMILES,CTSL1 counter,PREPL inh,PP1 inh,PP5 inh,UBC13 polyUb,UCH37 inh
CCn1c(/C=C/Nc2ccccc2)[n+](CC)c2ccc(Cl)cc21,9,22,-2,2,7,15
O=C(c1cc2cccc([N+](=O)[O-])c2oc1=O)N1CCOCC1,29*,8,2,0,-5,4
COC(=O)CCC/C=C1/SCC(NC(=O)c2ccccc2)C1O (stereo not given),48*,-3,0,0,-3,0
Cc1cc(C)nc(N(C#N)CC(=O)c2ccccc2)n1,69*,4,-2,1,-4,5
CC(=O)Nc1cccc(C(C)=NNS(=O)(=O)c2ccc(C)cc2)c1,.,.,.,.,.,3
NC(=O)NC(CC(=O)NCCc1ccccn1)c1ccccc1Cl (stereo not given),-3,15,-1,1,0,2
C#CCOCCOCCOCCNc1nc(N2CCN(C(=O)Cn3cc(CCCN=C(N)N)nn3)CC2)nc(N2CCN(C(=O)Cn3cc(CC(C)O)nn3)CC2)n1 (stereo not given),.,.,.,.,.,1
C[C@@H]1CC=C[C@H]2[C@H]1C(=O)N(Cc1ccccc1)[C@H]2c1ccc(F)c(-c2ccc(N(C)C)cc2)c1,0,8,16*,3,2,-4
O=S(=O)(N=C(Sc1ccccc1)c1ccccc1)c1ccccc1,.,.,.,.,.,6
COCCN1C(=O)C(O)=C(C(=O)c2ccco2)C1c1cccc(Oc2ccccc2)c1 (stereo not given),1,12,25*,1,-7,8
O=C(O)c1c2c(nc3ccc(S(=O)(=O)N4CCC(C(=O)NCc5ccc(Cl)cc5)CC4)cc13)CCCC2,20*,9,-2,-1,-3,2
O=C(NCc1ccco1)C(Cc1ccccc1)N1C(=O)C2C3C=CC(C3)C2C1=O (stereo not given),20*,-1,2,3,-7,6
COc1ccc(NC(=S)NN=Cc2cccn2Cc2ccc(F)cc2Cl)cc1,.,.,.,.,.,-1
Cc1cc(/C=N/NC(N)=S)c(C)n1-c1ccc(Cl)cc1,17*,29,0,0,-28,.
O=C(Oc1ccc(-c2ccccc2)cc1)c1ccco1,.,.,.,.,.,4
CC(C)(C)C(C(=O)Oc1ccccc1)c1ccccc1 (stereo not given),.,3,0,0,13,24*
CC(CCC(C)C(C)(C)C)[C@@H]1CC[C@H]2C3C[C@H](OS(O)(=S)=S)[C@H]4C[C@H](OS(O)(=S)=S)[C@@H](OS(O)(=S)=S)C[C@]4(C)[C@H]3CC[C@]12C (stereo not given in full) (tested in a mixture with another compound),.,46*!,.,.,-25,.
CC(=NNC(=O)c1ccc(-n2cnnn2)cc1)c1ccc(Cl)cc1,.,.,.,.,.,0
Cc1ccc(NC(=O)c2cccc(Cl)c2)nc1,0,-3,1,0,-1,3
CC1(C)CC(=O)c2c(nc(SCC(=O)Nc3nsc(-c4ccccc4)n3)c(C#N)c2-c2ccccc2)C1,0,37,16*,5,-10,-2
CCc1cccc2c(C(=S)N3CCCC3)c[nH]c12,-2,8,1,0,-7,5
O=C(CC1C(=O)NCCN1Cc1ccc(F)cc1)NC1CCCCCCC1 (stereo not given),19*,-4,-10,1,-2,-1
CCOC(=O)c1c(CN(C)C)n(C)c2c(O)c(N=NC(N)=O)c3ccc(Br)cc3c12,20*,16,17*,9,-29,52*
COc1cc(C=NNC(=O)c2ccc(COc3cc(C)ccc3C(C)C)cc2)cc(OC)c1O,.,.,.,.,.,-1
Cc1ccnc(N/C=C(/NC(=O)c2ccccc2)C(=O)N/N=C\c2ccc(Cl)cc2)n1,17*,2,-1,7,4,.
Cc1ccccc1OCCn1cc(C(=S)N2CCN(C)CC2)c2ccccc21,-5,59*,-1,0,26,3
CN(C)Cc1c(C(=O)NN=CCCc2ccccc2)nnn1-c1nonc1N,.,.,.,.,.,-1
